Reference: ChEMBL document CHEMBL3588853, “Synthesis, biological evaluation, and molecular docking studies of novel 1-benzene acyl-2-(1-methylindol-3-yl)-benzimidazole derivatives as potential tubulin polymerization inhibitors” (Eur J Med Chem, 2015)
Values belong to the molecule of their own block, whether it stands above or below them.

Columns and labels:
HepG2 = assay: Growth inhibition of human HepG2 cells assessed as inhibition of cell proliferation after 24 hrs by MTT assay; assay type: functional; conditions: HepG2, 24 h
Method in brief: (§1)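 Cells seeded at (1–5) × 10^3 per well and grown 12 h at 37 °C. Compounds added at increasing concentrations in medium with 10% FBS for 24 h. MTT dye then added, followed by 3–4 h at 37 °C. Medium discarded, formazan dissolved in DMSO and plate read. GI50 calculated relative to DMSO-treated control wells.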

Tubulin (Bos taurus) = Tubulin (Bos taurus) (UniProt Q6B856+Q862F3); conditions: at 5 µM
A549 [1] = assay: Growth inhibition of human A549 cells assessed as inhibition of cell proliferation after 24 hrs by MTT assay; assay type: functional; conditions: A549, 24 h; method in brief: as §1
MCF7 = assay: Growth inhibition of human MCF7 cells assessed as inhibition of cell proliferation after 24 hrs by MTT assay; assay type: functional; conditions: MCF7, 24 h; method in brief: as §1
Tubulin = Tubulin (Bos taurus, UniProt Q6B856+Q862F3); assay: Inhibition of bovine brain tubulin polymerization extent after 20 mins by turbidimetrically
A549 [2] = assay: Induction of apoptosis in human A549 cells assessed as late apoptotic cells at 5 uM after 24 hrs by annexin V/PI double staining FACScalibur flow cytometry (reference value: 0.406 %); assay type: functional
A549 [3] = assay: Induction of cell cycle arrest in human A549 cells assessed as accumulation at SubG0 phase at 2 uM after 24 hrs by propidium iodide staining based flow cytometric analysis (reference value: 0%); assay type: functional
A549 [4] = assay: Induction of apoptosis in human A549 cells assessed as early apoptotic cells at 2 uM after 24 hrs by annexin V/PI double staining FACScalibur flow cytometry (reference value: 0.061%); assay type: functional
A549 [5] = assay: Induction of cell cycle arrest in human A549 cells assessed as accumulation at G0/G1 phase at 5 uM after 24 hrs by propidium iodide staining based flow cytometric analysis (reference value: 79.11%); assay type: functional
A549 [6] = assay: Induction of cell cycle arrest in human A549 cells assessed as accumulation at G2/M phase at 1 uM after 24 hrs by propidium iodide staining based flow cytometric analysis (reference value: 13.26%); assay type: functional
A549 [7] = assay: Induction of cell cycle arrest in human A549 cells assessed as accumulation at S phase at 5 uM after 24 hrs by propidium iodide staining based flow cytometric analysis (reference value: 7.63%); assay type: functional
A549 [8] = assay: Induction of cell cycle arrest in human A549 cells assessed as accumulation at SubG0 phase at 5 uM after 24 hrs by propidium iodide staining based flow cytometric analysis (reference value: 0%); assay type: functional
A549 [9] = assay: Induction of apoptosis in human A549 cells assessed as late apoptotic cells at 1 uM after 24 hrs by annexin V/PI double staining FACScalibur flow cytometry (reference value: 0.406 %); assay type: functional
A549 [10] = assay: Induction of apoptosis in human A549 cells assessed as viable cells at 1 uM after 24 hrs by annexin V/PI double staining FACScalibur flow cytometry (reference value: 99%); assay type: functional; conditions: A549, 24 h, read-out: Activity
A549 [11] = assay: Induction of cell cycle arrest in human A549 cells assessed as accumulation at S phase at 1 uM after 24 hrs by propidium iodide staining based flow cytometric analysis (reference value: 7.63%); assay type: functional
A549 [12] = assay: Induction of cell cycle arrest in human A549 cells assessed as accumulation at G2/M phase at 2 uM after 24 hrs by propidium iodide staining based flow cytometric analysis (reference value: 13.26%); assay type: functional
A549 [13] = assay: Induction of cell cycle arrest in human A549 cells assessed as accumulation at G0/G1 phase at 1 uM after 24 hrs by propidium iodide staining based flow cytometric analysis (reference value: 79.11%); assay type: functional
A549 [14] = assay: Induction of apoptosis in human A549 cells assessed as late apoptotic cells at 2 uM after 24 hrs by annexin V/PI double staining FACScalibur flow cytometry (reference value: 0.406 %); assay type: functional
A549 [15] = assay: Induction of apoptosis in human A549 cells assessed as viable cells at 2 uM after 24 hrs by annexin V/PI double staining FACScalibur flow cytometry (reference value: 99%); assay type: functional; conditions: A549, 24 h, read-out: Activity
A549 [16] = assay: Induction of apoptosis in human A549 cells assessed as early apoptotic cells at 5 uM after 24 hrs by annexin V/PI double staining FACScalibur flow cytometry (reference value: 0.061%); assay type: functional
A549 [17] = assay: Induction of apoptosis in human A549 cells assessed as viable cells at 5 uM after 24 hrs by annexin V/PI double staining FACScalibur flow cytometry (reference value: 99%); assay type: functional; conditions: A549, 24 h, read-out: Activity
A549 [18] = assay: Induction of apoptosis in human A549 cells assessed as necrotic cells at 5 uM after 24 hrs by annexin V/PI double staining FACScalibur flow cytometry (reference value: 0.529%); assay type: functional
A549 [19] = assay: Induction of cell cycle arrest in human A549 cells assessed as accumulation at SubG0 phase at 1 uM after 24 hrs by propidium iodide staining based flow cytometric analysis (reference value: 0%); assay type: functional
A549 [20] = assay: Induction of apoptosis in human A549 cells assessed as early apoptotic cells at 1 uM after 24 hrs by annexin V/PI double staining FACScalibur flow cytometry (reference value: 0.061%); assay type: functional
A549 [21] = assay: Induction of cell cycle arrest in human A549 cells assessed as accumulation at S phase at 2 uM after 24 hrs by propidium iodide staining based flow cytometric analysis (reference value: 7.63%); assay type: functional
A549 [22] = assay: Induction of cell cycle arrest in human A549 cells assessed as accumulation at G0/G1 phase at 2 uM after 24 hrs by propidium iodide staining based flow cytometric analysis (reference value: 79.11%); assay type: functional
A549 [23] = assay: Induction of apoptosis in human A549 cells assessed as necrotic cells at 2 uM after 24 hrs by annexin V/PI double staining FACScalibur flow cytometry (reference value: 0.529%); assay type: functional
A549 [24] = assay: Induction of cell cycle arrest in human A549 cells assessed as accumulation at G2/M phase at 5 uM after 24 hrs by propidium iodide staining based flow cytometric analysis (reference value: 13.26%); assay type: functional
A549 [25] = assay: Induction of apoptosis in human A549 cells assessed as necrotic cells at 1 uM after 24 hrs by annexin V/PI double staining FACScalibur flow cytometry (reference value: 0.529%); assay type: functional

Tubulin, sequence (Q6B856 whole entry): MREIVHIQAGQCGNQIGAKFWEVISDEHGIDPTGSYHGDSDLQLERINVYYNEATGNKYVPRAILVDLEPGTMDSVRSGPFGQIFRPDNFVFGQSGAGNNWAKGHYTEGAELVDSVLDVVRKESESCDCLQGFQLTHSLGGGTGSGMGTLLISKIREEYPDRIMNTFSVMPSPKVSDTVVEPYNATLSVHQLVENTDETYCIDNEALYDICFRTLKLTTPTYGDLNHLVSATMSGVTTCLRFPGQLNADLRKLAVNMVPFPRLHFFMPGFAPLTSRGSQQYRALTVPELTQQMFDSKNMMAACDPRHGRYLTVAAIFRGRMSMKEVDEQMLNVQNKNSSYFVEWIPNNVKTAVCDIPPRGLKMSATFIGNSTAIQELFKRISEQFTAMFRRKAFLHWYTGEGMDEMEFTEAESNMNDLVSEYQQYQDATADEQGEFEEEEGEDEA
Tubulin, sequence (Q862F3 whole entry): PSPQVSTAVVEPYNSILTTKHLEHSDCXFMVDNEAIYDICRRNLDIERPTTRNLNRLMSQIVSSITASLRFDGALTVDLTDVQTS

Compound: Cn1cc(-c2nc3ccccc3n2C(=O)c2ccccc2)c2cc(Br)ccc21
GI50 (HepG2): 48.1 µM | inhibition (Tubulin (Bos taurus)): 60% | GI50 (A549 [1]): 23.1 µM | GI50 (MCF7): 50.3 µM | IC50 (Tubulin): 25.3 µM

Compound: COc1ccc2c(c1)c(-c1nc3ccccc3n1C(=O)c1ccccc1Br)cn2C
GI50 (HepG2): 54.2 µM | inhibition (Tubulin (Bos taurus)): 55% | GI50 (A549 [1]): 29.5 µM | GI50 (MCF7): 55.8 µM | IC50 (Tubulin): 32.3 µM

Compound: Cn1cc(-c2nc3ccccc3n2C(=O)c2ccccc2)c2ccccc21
GI50 (HepG2): 42.3 µM | inhibition (Tubulin (Bos taurus)): 61% | GI50 (A549 [1]): 19.6 µM | GI50 (MCF7): 43.7 µM | IC50 (Tubulin): 23.8 µM

Compound: COc1cccc(C(=O)n2c(-c3cn(C)c4ccc(Br)cc34)nc3ccccc32)c1
GI50 (HepG2): 17.8 µM | inhibition (Tubulin (Bos taurus)): 78% | GI50 (A549 [1]): 10.8 µM | GI50 (MCF7): 18.2 µM | IC50 (Tubulin): 5.7 µM

Compound: COc1ccc2c(c1)c(-c1nc3ccccc3n1C(=O)c1cccc(Br)c1)cn2C
GI50 (HepG2): 51.3 µM | inhibition (Tubulin (Bos taurus)): 57% | GI50 (A549 [1]): 24.8 µM | GI50 (MCF7): 52.7 µM | IC50 (Tubulin): 29.2 µM

The next molecules have a lower GI50 (HepG2) than those just listed; values first:

GI50 (HepG2): 8.2 µM | inhibition (Tubulin (Bos taurus)): 91% | GI50 (A549 [1]): 3 µM | GI50 (MCF7): 9.7 µM | IC50 (Tubulin): 2 µM
Compound: COc1cc(C(=O)n2c(-c3cn(C)c4ccc(Br)cc34)nc3ccccc32)cc(OC)c1OC

GI50 (HepG2): 3.8 µM | inhibition (Tubulin (Bos taurus)): 96% | GI50 (A549 [1]): 2.4 µM | GI50 (MCF7): 5.1 µM | IC50 (Tubulin): 1.5 µM
Compound: COc1ccc2c(c1)c(-c1nc3ccccc3n1C(=O)c1cc(OC)c(OC)c(OC)c1)cn2C
Activity (A549 [2]): 6.03% | Activity (A549 [3]): 0% | Activity (A549 [4]): 17% | Activity (A549 [5]): 49.3% | Activity (A549 [6]): 27.23% | Activity (A549 [7]): 11.24% | Activity (A549 [8]): 0% | Activity (A549 [9]): 4.77% | viability at 1 µM (A549 [10]): 79.8% | Activity (A549 [11]): 12.51% | Activity (A549 [12]): 33.21% | Activity (A549 [13]): 60.17% | Activity (A549 [14]): 5.13% | viability at 2 µM (A549 [15]): 77.3% | Activity (A549 [16]): 17.2% | viability at 5 µM (A549 [17]): 76.2% | Activity (A549 [18]): 0.595% | Activity (A549 [19]): 0% | Activity (A549 [20]): 14.8% | Activity (A549 [21]): 12.51% | Activity (A549 [22]): 57.42% | Activity (A549 [23]): 0.543% | Activity (A549 [24]): 39.46% | Activity (A549 [25]): 0.59%

GI50 (HepG2): 5.1 µM | inhibition (Tubulin (Bos taurus)): 94% | GI50 (A549 [1]): 2.7 µM | GI50 (MCF7): 6.3 µM | IC50 (Tubulin): 1.7 µM
Compound: COc1ccc2c(c1)c(-c1nc3ccccc3n1C(=O)c1ccc(OC)c(OC)c1)cn2C

GI50 (HepG2): 12.8 µM | inhibition (Tubulin (Bos taurus)): 82% | GI50 (A549 [1]): 4.9 µM | GI50 (MCF7): 14.8 µM | IC50 (Tubulin): 3.5 µM
Compound: COc1ccc(C(=O)n2c(-c3cn(C)c4ccc(OC)cc34)nc3ccccc32)cc1

GI50 (HepG2): 10.5 µM | GI50 (A549 [1]): 4.4 µM | GI50 (MCF7): 13.5 µM
Compound: COc1cc2c(c(OC)c1OC)-c1ccc(OC)c(=O)cc1[C@@H](NC(C)=O)CC2 [COLCHICINE]

GI50 (HepG2): 9.7 µM | inhibition (Tubulin (Bos taurus)): 85% | GI50 (A549 [1]): 3.4 µM | GI50 (MCF7): 11.3 µM | IC50 (Tubulin): 2.4 µM
Compound: COc1ccc(C(=O)n2c(-c3cn(C)c4ccc(Br)cc34)nc3ccccc32)cc1OC

GI50 (HepG2): 13.6 µM | inhibition (Tubulin (Bos taurus)): 81% | GI50 (A549 [1]): 10.2 µM | GI50 (MCF7): 15.7 µM | IC50 (Tubulin): 4.4 µM
Compound: COc1cccc(C(=O)n2c(-c3cn(C)c4ccccc34)nc3ccccc32)c1

GI50 (HepG2): 15.2 µM | inhibition (Tubulin (Bos taurus)): 80% | GI50 (A549 [1]): 10.4 µM | GI50 (MCF7): 16.3 µM | IC50 (Tubulin): 4.6 µM
Compound: COc1ccc(C(=O)n2c(-c3cn(C)c4ccccc34)nc3ccccc32)cc1
